Tests used:
Format in all cases: functional
Rattus norvegicus [1] = test: Inhibition of carrageenan edema in rats was determined after peroral administration of 100 mg/kg; conditions: route oral
How it was run: (§1)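 Male Wistar rats (150–175 g) dosed orally, in mg/kg, as a suspension in 0.5% carboxymethylcellulose (1 mL/kg), 1 h before subplantar injection of 0.1 mL of 1% Type 402 carrageenin. Paw edema measured by electronic plethysmography at 3 h. Swelling (3 h minus 0 h) per rat; treated-group mean expressed as percent of vehicle-control mean.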

Rattus norvegicus [2] = test: Inhibition of carrageenan edema in adrenalectomized rats was determined after peroral administration; conditions: po
How it was run: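 Carrageenin paw edema run as in intact rats, but male Wistar rats were bilaterally adrenalectomized under ether and allowed 7 days to recover. They drank 1.0% NaCl plus 2.5% dextrose and ate standard chow. Oral dosing in 0.5% CMC 1 h before subplantar 1% carrageenin. Plethysmographic swelling at 3 h, as percent of vehicle-treated controls.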

Rattus norvegicus [3] = test: Inhibition of carrageenan edema in normal rats was determined after peroral administration; conditions: po; how it was run: as §1
Rattus norvegicus [4] = organism: Rattus norvegicus; test: Inhibition of the development of adjuvant-induced polyarthritis in rats was determined
Rattus norvegicus [5] = test: Nonnarcotic analgesic effect was determined after peroral administration in rats; conditions: po, read-out: MED
Rattus norvegicus [6] = test: Bronchoconstrictor effect of bradykinin was determined after intravenous administration in rats
Rattus norvegicus [7] = test: Bronchoconstrictor effect of bradykinin was determined after intravenous administration in rats.
Rattus norvegicus [8] = test: Nonnarcotic analgesic effect was determined after peroral administration in rats.; conditions: po, read-out: MED

| Compound | inhibition in vivo at 100 mg/kg (Rattus norvegicus [1]) | ED50 (Rattus norvegicus [3]) | ED50 (Rattus norvegicus [1]) | ED50 (Rattus norvegicus [4]) | further results |
| --- | --- | --- | --- | --- | --- |
| CC(C)n1c(=O)nc(-c2ccc(OCc3ccccc3)cc2)c2cc3c(cc21)OCO3 | 17% | – | – | – | – |
| CC(C)n1c(=S)nc(-c2ccc(F)cc2)c2cc3c(cc21)OCO3 | 49% | – | – | – | – |
| CC(C)n1c(=O)nc(-c2cccc(F)c2)c2cc3c(cc21)OCO3 | – | 9 mg/kg | 9 mg/kg | 9 mg/kg | ED50 (Rattus norvegicus [2]): 14 mg/kg; minimal effective dose (Rattus norvegicus [5]): 11 mg/kg; ED50 (Rattus norvegicus [6]): 0.05 mg/kg |
| CC(C)n1c(=S)nc(-c2cccc(F)c2)c2cc3c(cc21)OCO3 | 36% | – | – | – | – |
| CC(C)n1c(=S)nc(-c2cccc([N+](=O)[O-])c2)c2cc3c(cc21)OCO3 | 0% | – | – | – | – |
| CC(C)n1c(=O)nc(-c2ccccc2)c2cc3c(cc21)OCO3 | – | 8 mg/kg | 7 mg/kg | 3 mg/kg | ED50 (Rattus norvegicus [7]): 0.012 mg/kg; ED50 (Rattus norvegicus [2]): 9 mg/kg; minimal effective dose (Rattus norvegicus [5]): 50 mg/kg |
| CC(C)n1c(=O)nc(-c2cccc([N+](=O)[O-])c2)c2cc3c(cc21)OCO3 | 28% | – | – | – | – |
| CC(C)n1c(=O)nc(-c2ccc(C(=O)O)cc2)c2cc3c(cc21)OCO3 | 33% | – | – | – | – |
| CC(C)n1c(=O)nc(-c2ccc(F)cc2)c2cc3c(cc21)OCO3 | – | 8 mg/kg | 8 mg/kg | 6 mg/kg | ED50 (Rattus norvegicus [7]): 0.17 mg/kg; ED50 (Rattus norvegicus [2]): 20 mg/kg; minimal effective dose (Rattus norvegicus [5]): 4 mg/kg |
| Cc1ccccc1C1NC(=O)N(C(C)C)c2cc3c(cc21)OCO3 (stereo unspecified) | – | – | 50 mg/kg | – | – |
| COc1cccc(-c2nc(=O)n(C(C)C)c3cc4c(cc23)OCO4)c1 | 12% | – | – | – | – |
| CC(C)n1c(=O)nc(-c2ccc3c(c2)OCO3)c2cc3c(cc21)OCO3 | 21% | – | – | – | – |
| Cc1ccc(-c2nc(=O)n(C(C)C)c3cc4c(cc23)OCO4)cc1 | 22% | – | – | – | – |
| Cc1ccccc1-c1nc(=O)n(C(C)C)c2cc3c(cc12)OCO3 | – | – | 65 mg/kg | – | – |
| CC(C)n1c(=O)nc(-c2ccccc2[N+](=O)[O-])c2cc3c(cc21)OCO3 | – | – | 39 mg/kg | – | – |
| CC(C)c1ccc(-c2nc(=S)n(C(C)C)c3cc4c(cc23)OCO4)cc1 | 10% | – | – | – | – |
| CC(C)n1c(=O)nc(-c2ccc(Cl)c(Cl)c2)c2cc3c(cc21)OCO3 | 30% | – | – | – | – |
| CC(C)n1c(=S)nc(-c2ccccc2)c2cc3c(cc21)OCO3 | – | 7 mg/kg | 7 mg/kg | 6 mg/kg | ED50 (Rattus norvegicus [7]): 0.047 mg/kg |
| COc1ccc2c(c1)c(CC(=O)O)c(C)n2C(=O)c1ccc(Cl)cc1 [INDOMETHACIN] | – | 5 mg/kg | 5 mg/kg | 0.1 mg/kg | ED50 (Rattus norvegicus [2]): 6 mg/kg; minimal effective dose (Rattus norvegicus [8]): 4 mg/kg |
| CCCCC1C(=O)N(c2ccccc2)N(c2ccccc2)C1=O [PHENYLBUTAZONE] | – | 25 mg/kg | 25 mg/kg | 5 mg/kg | ED50 (Rattus norvegicus [2]): 30 mg/kg; minimal effective dose (Rattus norvegicus [8]): 9 mg/kg |
| Cc1ccc2c(-c3ccccc3)nc(=O)n(C(C)C)c2c1 [PROQUAZONE] | – | 5 mg/kg | 5 mg/kg | 1 mg/kg | ED50 (Rattus norvegicus [2]): 6 mg/kg; minimal effective dose (Rattus norvegicus [8]): 1 mg/kg |

Reference: ChEMBL document CHEMBL1122137, “Antiinflammatory properties of 8-aryl-5-isopropyl-2H-1,3-dioxolo[4,5-g]quinazolin-6(5H)-ones and -thiones” (1982)
